EC50, CC50 and selectivity ratio data for 18 compounds are collected here from ChEMBL document CHEMBL1155288, “Novel 1,2,3-thiadiazole derivatives as HIV-1 NNRTIs with improved potency: Synthesis and preliminary SAR studies” (Bioorg Med Chem, 2009).

Series [1] concerns Human immunodeficiency virus 1. Description: Antiviral activity against HIV1 3B infected in human MT4 cells after 5 days by MTT assay. As to conditions: Human immunodeficiency virus 1, 3B, MT4, 120 h. It counts as functional, organism-based. A digest of the protocol: (§1)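 MT-4 cells (6 × 10^5 cells/mL) infected with HIV-1 IIIB or HIV-2 ROD at 100–300 CCID50. Serial fivefold compound dilutions were tested in triplicate wells. Viability was read by MTT reduction at 540 and 690 nm on day 5, using the median OD of three wells. EC50 is the concentration giving 50% protection from viral cytopathic effect.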
For orientation: Tetrazolium dyes change colour on reduction, which living cells bring about.

In series [2] the test system is Human immunodeficiency virus 2. Description: Antiviral activity against HIV2 ROD infected in human MT4 cells after 5 days by MTT assay. The format is functional, organism-based. As to conditions: Human immunodeficiency virus 2, ISOLATE ROD, MT4, 120 h. A digest of the protocol: as §1
Series [3] can be described thus: Cytotoxicity against human MT4 cells after 5 days by MTT assay. The format is cell-based. A digest of the protocol: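 Mock-infected MT-4 cells (6 × 10^5 cells/mL) received serial fivefold compound dilutions in triplicate wells, run in parallel with the infected series. After 5 days, viability was measured by MTT formazan absorbance at 540 and 690 nm, using the median OD of three wells. CC50 is the concentration reducing OD540 of the mock-infected control by 50%.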

Series [4] in a line: Selectivity index, ratio of CC50 for human MT4 cells to EC50 for HIV1 3B. As to conditions: read-out: Ratio CC50/EC50. The format is toxicity, cell-based. Put shortly:
(§2)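 Ratio CC50/EC50. CC50 comes from mock-infected MT-4 cells and EC50 from HIV-1 IIIB- or HIV-2 ROD-infected MT-4 cells, both from the same 5-day MTT plates.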

The nature of series [5]: Selectivity index, ratio of CC50 for human MT4 cells to EC50 for HIV2 ROD. It counts as toxicity, cell-based. As to conditions: read-out: Ratio CC50/EC50. Put shortly:
as §2

For orientation: EC50 means the midpoint of the concentration-response curve. High values mean lower potency in that assay, low ones higher potency in that assay. A word on the CC50: it is the concentration that lowers cell viability or growth by half. A low value points to greater toxicity to the cells. Regarding `Cc1ccc2sc(NC(=O)CSc3snnc3-c3ccc(Br)cc3Br)nc2c1`, the EC50 in series [1] and in series [2] was greater than 23.6 µM each time. In series [3], this compound registered a CC50 at 120 h of 23.6 µM. For the same compound, the selectivity ratio in series [4] and in series [5] was less than 1 throughout.

`Cc1cccc(C)c1NC(=O)CSc1snnc1-c1ccc(Br)cc1Br`: the concentration giving a half-maximal response (EC50) in series [1] and in series [2] was greater than 199 µM each time. This compound had a CC50 at 120 h in series [3] of no less than 199 µM. For the same compound, the selectivity ratio in series [4] and in series [5] was less than 1 each time.

As to `O=C(CSc1snnc1-c1ccc(Br)cc1Br)Nc1ccccc1[N+](=O)[O-]`, the half-maximal effective concentration (EC50) in series [1] is 0.04 µM; in series [2] it was greater than 236 µM. This compound also came in with a CC50 at 120 h in series [3] greater than 236 µM. For the same compound, the selectivity ratio in series [4] is greater than 5840; in series [5], no less than 1.

For `Cc1ccccc1NC(=O)CSc1snnc1-c1ccc(Br)cc1Br`, the figures for the EC50 in series [1] and in series [2] were 0.52 µM and greater than 202 µM, respectively. The 50% cytotoxic concentration (CC50) at 120 h in series [3] was 202 µM. Also, the selectivity ratio in series [4] is 381; in series [5], less than 1.

For `O=C(CSc1snnc1-c1ccc(Br)cc1Br)Nc1ccccc1F`, the half-maximal effective concentration (EC50) in series [1] is 0.14 µM; in series [2] it was greater than 27.8 µM. This compound registered a CC50 at 120 h in series [3] of no less than 27.8 µM. The values for the selectivity ratio in series [4] and in series [5] were greater than 195 and less than 1, respectively.

With `Cc1ccc(NC(=O)CSc2snnc2-c2ccc(Br)cc2Br)cc1`, the results for the concentration giving a half-maximal response (EC50) in series [1] and in series [2] were 1.52 µM and greater than 24 µM, respectively. The compound also displayed a cytotoxic concentration (CC50) at 120 h in series [3] of 24 µM. The selectivity ratio was 16 in series [4] and less than 1 in series [5].

`O=C(CSc1snnc1-c1ccc(Br)cc1Br)Nc1ccccn1`: the EC50 in series [1] is 1.17 µM; in series [2], greater than 42.4 µM. In series [3], this compound gave a CC50 at 120 h of 42.4 µM. For the same compound, the figures for the selectivity ratio in series [4] and in series [5] were 36 and less than 1, respectively.

`COC(=O)c1ccsc1NC(=O)CSc1snnc1-c1ccc(Br)cc1Br`: the EC50 in series [1] is 4.01 µM; in series [2] it was greater than 228 µM. The compound further yielded a CC50 at 120 h in series [3] greater than 228 µM. The selectivity ratio in series [4] was greater than 57; in series [5], no less than 1.

On to `O=C(CSc1snnc1-c1ccc(Br)cc1Br)Nc1cccnc1Cl`, for which the EC50 is 0.0364 µM in series [1] and greater than 240 µM in series [2]. The half-maximal cytotoxic concentration (CC50) at 120 h in series [3] was greater than 240 µM. Also, the selectivity ratio was greater than 6460 in series [4] and no less than 1 in series [5].

Take `O=C(CSc1snnc1-c1ccc(Br)cc1Br)Nc1nccs1`: the concentration giving a half-maximal response (EC50) in series [1] is 4.53 µM; in series [2] it was greater than 87.8 µM. The compound also came in with a CC50 at 120 h in series [3] of 87.8 µM. Further, the selectivity ratio was 19 in series [4] and less than 1 in series [5].

With `Cc1ccc(NC(=O)CSc2snnc2-c2ccc(Br)cc2Br)c([N+](=O)[O-])c1`, the figures for the EC50 in series [1] and in series [2] were 0.079 µM and greater than 230 µM, respectively. The same compound came in with a CC50 at 120 h in series [3] greater than 230 µM. In addition, the selectivity ratio in series [4] was greater than 2930; in series [5] it was no less than 1.

On to `Cc1ccc(NC(=O)CSc2snnc2-c2ccc(Br)cc2Br)c(Br)c1`, for which the EC50 was 0.22 µM in series [1] and greater than 216 µM in series [2]. In series [3], the CC50 at 120 h is greater than 216 µM. Besides, the selectivity ratio in series [4] was greater than 958; in series [5] it was no less than 1.

With `O=C(CSc1snnc1-c1ccc(Br)cc1Br)Nc1ccccc1`, the EC50 in series [1] was 0.54 µM; in series [2] it was greater than 24.8 µM. The same compound showed a cytotoxic concentration (CC50) at 120 h in series [3] of 24.8 µM. Also, the selectivity ratio is 47 in series [4] and less than 1 in series [5].

With `O=C(CSc1snnc1-c1ccc(Br)cc1Br)Nc1ccccc1Cl`, the concentration for a half-maximal effect (EC50) in series [1] is 0.083 µM; in series [2] it was no less than 221 µM. Besides, the CC50 at 120 h in series [3] is greater than 241 µM. Besides, the selectivity ratio in series [4] is greater than 2900; in series [5], greater than 1.

With `Cc1cccc(NC(=O)CSc2snnc2-c2ccc(Br)cc2Br)c1C`, the results for the EC50 in series [1] and in series [2] were 1.44 µM and greater than 241 µM, respectively. Also, the CC50 at 120 h in series [3] was 241 µM. The results for the selectivity ratio in series [4] and in series [5] were 166 and less than 1, respectively.

On to `O=C(CSc1snnc1-c1ccc(Br)cc1Br)Nc1ccccc1Br`, for which the concentration for a half-maximal effect (EC50) in series [1] is 0.12 µM; in series [2] it was 172 µM. Besides, in series [3], the CC50 at 120 h is greater than 222 µM. Also, the selectivity ratio in series [4] is greater than 1790; in series [5], greater than 1.

As to `O=C(CSc1snnc1-c1ccc(Br)cc1Br)Nc1ccc(Cl)cc1`, the results for the EC50 in series [1] and in series [2] were 2.19 µM and greater than 23.3 µM, respectively. The compound further yielded a CC50 at 120 h in series [3] of 23.3 µM. The selectivity ratio in series [4] was 11; in series [5], less than 1.

In the case of `CC(=O)c1ccc(NC(=O)CSc2snnc2-c2ccc(Br)cc2Br)c(Br)c1`, the figures for the EC50 in series [1] and in series [2] were 0.058 µM and greater than 206 µM, respectively. The compound further displayed a CC50 at 120 h in series [3] greater than 206 µM. Besides, the selectivity ratio in series [4] is greater than 3550; in series [5], no less than 1.
